ChEMBL document CHEMBL4425133, “Discovery and Pharmacokinetic and Pharmacological Properties of the Potent and Selective MET Kinase Inhibitor 1-{6-[6-(4-Fluorophenyl)-[1,2,4]triazolo[4,3-b]pyridazin-3-ylsulfanyl]benzothiazol-2-yl}-3-(2-morpholin-4-ylethyl)urea (SAR125844)” (J Med Chem, 2016)
pIC50, pKd: −log10 of the molar value. “And” between values parts separate entries of the source, which are not always exact repeats. Identical values can stand only once.

Experiments:
in vivo = settings: SCID, mouse, tumor/plasma, iv, 20 mg/kg
[1] = Clearance in dog at 3 mg/kg, iv; format: ADME, organism-based, Canis lupus familiaris; settings: in vivo
[2] = target: T1, Hepatocyte growth factor receptor (Homo sapiens, UniProt P08581); test: Inhibition of wild type phosphorylated MET (unknown origin) pre-incubated for 30 mins before biotinylated poly(glutamate-alanine-tyrosine) peptide addition and measured after 5 mins by HTRF assay
T1 sequence (P08581 whole entry): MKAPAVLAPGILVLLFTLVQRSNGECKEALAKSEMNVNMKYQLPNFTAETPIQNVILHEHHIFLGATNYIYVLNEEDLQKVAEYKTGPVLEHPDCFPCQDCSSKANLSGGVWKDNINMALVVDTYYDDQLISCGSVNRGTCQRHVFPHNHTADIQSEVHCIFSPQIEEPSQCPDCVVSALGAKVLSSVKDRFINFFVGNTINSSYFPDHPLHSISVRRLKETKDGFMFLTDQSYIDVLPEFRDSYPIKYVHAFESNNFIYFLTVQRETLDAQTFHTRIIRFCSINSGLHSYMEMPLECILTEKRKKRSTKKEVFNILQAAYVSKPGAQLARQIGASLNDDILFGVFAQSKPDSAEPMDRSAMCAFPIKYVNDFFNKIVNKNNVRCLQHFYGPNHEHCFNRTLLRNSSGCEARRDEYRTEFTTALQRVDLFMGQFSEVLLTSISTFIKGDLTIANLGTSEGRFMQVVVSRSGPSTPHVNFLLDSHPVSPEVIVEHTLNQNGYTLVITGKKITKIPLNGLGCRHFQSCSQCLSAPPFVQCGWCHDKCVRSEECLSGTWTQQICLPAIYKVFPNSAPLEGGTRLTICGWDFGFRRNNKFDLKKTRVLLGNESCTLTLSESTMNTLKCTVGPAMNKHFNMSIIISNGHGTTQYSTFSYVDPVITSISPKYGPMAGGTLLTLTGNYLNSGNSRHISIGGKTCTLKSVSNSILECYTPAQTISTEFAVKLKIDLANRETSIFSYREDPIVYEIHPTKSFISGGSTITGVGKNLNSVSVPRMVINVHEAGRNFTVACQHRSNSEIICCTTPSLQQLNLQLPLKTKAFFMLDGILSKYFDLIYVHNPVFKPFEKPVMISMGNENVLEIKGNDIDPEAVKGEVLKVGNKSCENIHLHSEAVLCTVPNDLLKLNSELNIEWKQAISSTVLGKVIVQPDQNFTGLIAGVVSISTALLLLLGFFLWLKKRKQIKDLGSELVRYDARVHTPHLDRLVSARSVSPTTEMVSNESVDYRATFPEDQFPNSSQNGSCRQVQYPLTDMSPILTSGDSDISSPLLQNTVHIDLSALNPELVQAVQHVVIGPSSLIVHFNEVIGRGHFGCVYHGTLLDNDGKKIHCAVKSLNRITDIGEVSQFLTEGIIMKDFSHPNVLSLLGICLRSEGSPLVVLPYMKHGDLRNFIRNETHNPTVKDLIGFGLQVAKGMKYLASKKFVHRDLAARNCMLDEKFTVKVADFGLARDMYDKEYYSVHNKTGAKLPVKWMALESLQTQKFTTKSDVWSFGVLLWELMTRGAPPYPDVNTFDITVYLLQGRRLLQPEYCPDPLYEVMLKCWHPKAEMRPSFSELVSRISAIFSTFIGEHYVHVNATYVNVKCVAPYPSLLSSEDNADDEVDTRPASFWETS

[3] = Equilibrium solubility in phosphate buffer in presence of 10% Labrasol at pH 7.4; format: physicochemical; settings: phosphate buffer with 10% Labrasol
Mus musculus [4] = test: Inhibition of MET Y1349 phosphorylation in SCID mouse bearing advanced-stage human Hs746T cells at 20 mg/kg, iv administered as single dose after 4 to 48 hrs by using MSD assay; format: functional, organism-based; settings: TDE = time-dependent effect
[5] = Clearance in rat at 5 mg/kg, iv; format: ADME, organism-based; settings: in vivo
[6] = Volume of distribution at steady state in advanced solid tumor patient at 50 to 740 mg/m2 during phase-1 trial; format: ADME; settings: human, in vivo; read-out: Vdss
[7] = Terminal half life in advanced solid tumor patient at 50 to 740 mg/m2 during phase-1 trial; format: ADME; settings: human, in vivo; read-out: beta t1/2 (converted)
Mus musculus [8] = test: Inhibition of MET Y1349 phosphorylation in SCID mouse bearing advanced-stage human Hs746T cells at 20 mg/kg, iv administered as single dose after 4 hrs by using MSD assay; format: functional
[9] = Clearance in SCID mouse bearing advanced-stage human Hs746T cells at 20 mg/kg, iv administered as single dose after 1 to 72 hrs by liquid chromatography-tandem mass spectrometry; format: ADME, organism-based; settings: in vivo
[10] = Volume of distribution at steady state in dog at 3 mg/kg, iv; format: ADME, organism-based, Canis lupus familiaris; settings: in vivo, read-out: Vdss
[11] = target: T1, Hepatocyte growth factor receptor; test: Binding affinity to MET (unknown origin) by isothermal titration calorimetry
[12] = Toxicity in advanced solid tumor patient at 50 to 740 mg/m2 during phase-1 trial; settings: human, in vivo
[13] = Terminal half life in dog at 3 mg/kg, iv; format: ADME, organism-based, Canis lupus familiaris; settings: in vivo, read-out: beta t1/2 (converted)
[14] = Lipophilicity, log D of the compound by HPLC method; format: physicochemical
MKN-45 = test: Antiproliferative activity against human MKN45 cells assessed as reduction in [14C]-thymidine incorporation incubated for 96 hrs by beta counting method; format: functional, cell-based; settings: MKN-45, 96 h
How it was run: (§1)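 MKN-45 is a MET-amplified human gastric tumour cell line.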

[15] = Unbound drug uptake in tumor of SCID mouse bearing advanced-stage human Hs746T cells at 20 mg/kg, iv administered as single dose after 24 hrs by liquid chromatography-tandem mass spectrometry; format: ADME, organism-based, Neoplasm; settings: in vivo
[16] = Terminal half life in rat at 5 mg/kg, iv […]; format: ADME, organism-based; settings: in vivo, read-out: beta t1/2 (converted)
[17] = target: Hepatocyte growth factor receptor (Homo sapiens, UniProt P08581, L1195V); test: Inhibition of phosphorylated MET L1195V mutant (unknown origin) pre-incubated for 30 mins before biotinylated poly(glutamate-alanine-tyrosine) peptide addition and measured after 5 mins by HTRF assay
Sequence of Hepatocyte growth factor receptor (Homo sapiens, UniProt P08581, L1195V) (P08581 25-1390 L1195V limits assumed): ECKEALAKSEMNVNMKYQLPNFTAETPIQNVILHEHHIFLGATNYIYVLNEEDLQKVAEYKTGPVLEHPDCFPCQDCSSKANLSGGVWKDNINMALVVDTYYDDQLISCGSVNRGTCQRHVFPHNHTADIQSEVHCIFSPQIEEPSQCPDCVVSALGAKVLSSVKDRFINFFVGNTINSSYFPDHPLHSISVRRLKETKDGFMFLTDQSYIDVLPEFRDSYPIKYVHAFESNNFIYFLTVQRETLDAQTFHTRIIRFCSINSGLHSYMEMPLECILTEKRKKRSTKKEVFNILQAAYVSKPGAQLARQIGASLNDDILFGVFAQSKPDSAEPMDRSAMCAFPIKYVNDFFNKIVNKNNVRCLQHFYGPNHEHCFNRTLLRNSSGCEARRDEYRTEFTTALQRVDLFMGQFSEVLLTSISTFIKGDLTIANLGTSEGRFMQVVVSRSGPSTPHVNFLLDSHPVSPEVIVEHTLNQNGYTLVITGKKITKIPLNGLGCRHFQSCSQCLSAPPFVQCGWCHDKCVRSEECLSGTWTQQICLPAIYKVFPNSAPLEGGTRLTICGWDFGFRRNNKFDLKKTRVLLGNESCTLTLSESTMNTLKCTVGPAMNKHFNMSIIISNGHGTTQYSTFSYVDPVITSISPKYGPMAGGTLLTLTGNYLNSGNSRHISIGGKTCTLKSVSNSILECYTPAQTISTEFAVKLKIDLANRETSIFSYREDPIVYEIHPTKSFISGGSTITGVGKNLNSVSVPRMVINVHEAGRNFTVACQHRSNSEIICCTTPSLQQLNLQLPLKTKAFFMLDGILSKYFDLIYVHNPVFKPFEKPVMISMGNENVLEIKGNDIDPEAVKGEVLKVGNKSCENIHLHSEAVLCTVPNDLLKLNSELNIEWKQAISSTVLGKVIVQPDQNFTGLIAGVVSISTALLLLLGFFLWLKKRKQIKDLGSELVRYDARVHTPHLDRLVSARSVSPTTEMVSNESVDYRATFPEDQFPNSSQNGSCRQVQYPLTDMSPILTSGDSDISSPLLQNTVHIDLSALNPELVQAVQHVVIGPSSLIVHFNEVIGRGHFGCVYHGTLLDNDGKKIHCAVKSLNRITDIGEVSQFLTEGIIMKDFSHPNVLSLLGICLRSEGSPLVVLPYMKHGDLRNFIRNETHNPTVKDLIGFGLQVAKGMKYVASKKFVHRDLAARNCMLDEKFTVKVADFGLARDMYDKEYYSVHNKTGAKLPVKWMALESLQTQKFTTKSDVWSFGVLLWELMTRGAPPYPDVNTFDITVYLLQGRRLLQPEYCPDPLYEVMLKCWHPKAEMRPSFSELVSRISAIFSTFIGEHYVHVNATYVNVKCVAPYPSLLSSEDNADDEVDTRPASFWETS

[18] = target: T1, Hepatocyte growth factor receptor; test: Inhibition of phosphorylated MET in human MKN45 cells assessed as reduction in pMET Y1230/1234/1235 level incubated for 1 hr by ELISA; format: cell-based
How it was run: as §1

[19] = Drug level in advanced solid tumor patient at 50 to 740 mg/m2 during phase-1 trial; format: ADME; settings: human, in vivo
[20] = target: Hepatocyte growth factor receptor (Homo sapiens, UniProt P08581, M1250T); test: Inhibition of phosphorylated MET M1250T mutant (unknown origin) pre-incubated for 30 mins before biotinylated poly(glutamate-alanine-tyrosine) peptide addition and measured after 5 mins by HTRF assay
[21] = Volume of distribution at steady state in SCID mouse bearing advanced-stage human Hs746T cells at 20 mg/kg, iv administered as single dose after 1 to 72 hrs by liquid chromatography-tandem mass spectrometry; format: ADME, organism-based; settings: in vivo, read-out: Vdss
[22] = Clearance in dog at 3 mg/kg, iv relative to hepatic blood flow; format: ADME, organism-based, Canis lupus familiaris; settings: in vivo
[23] = Clearance in mouse at 1 mg/kg, iv relative to hepatic blood flow; format: ADME, organism-based; settings: in vivo
[24] = Blood clearance in advanced solid tumor patient at 50 to 740 mg/m2 during phase-1 trial; format: ADME, tissue-based; settings: human, whole blood
[25] = Clearance in mouse at 1 mg/kg, iv; format: ADME, organism-based; settings: in vivo
[26] = Drug distribution in rat tumor at 25 mg/kg administered as [14C[-labeled compound through infusion after 1 to 2 hrs; format: ADME, organism-based, Neoplasm; settings: in vivo, iv
[27] = target: Hepatocyte growth factor receptor (Homo sapiens, UniProt P08581, Y1230H); test: Inhibition of phosphorylated MET Y1230H mutant (unknown origin) pre-incubated for 30 mins before biotinylated poly(glutamate-alanine-tyrosine) peptide addition and measured after 5 mins by HTRF assay
Sequence of Hepatocyte growth factor receptor (Homo sapiens, UniProt P08581, Y1230H) (P08581 25-1390 Y1230H limits assumed): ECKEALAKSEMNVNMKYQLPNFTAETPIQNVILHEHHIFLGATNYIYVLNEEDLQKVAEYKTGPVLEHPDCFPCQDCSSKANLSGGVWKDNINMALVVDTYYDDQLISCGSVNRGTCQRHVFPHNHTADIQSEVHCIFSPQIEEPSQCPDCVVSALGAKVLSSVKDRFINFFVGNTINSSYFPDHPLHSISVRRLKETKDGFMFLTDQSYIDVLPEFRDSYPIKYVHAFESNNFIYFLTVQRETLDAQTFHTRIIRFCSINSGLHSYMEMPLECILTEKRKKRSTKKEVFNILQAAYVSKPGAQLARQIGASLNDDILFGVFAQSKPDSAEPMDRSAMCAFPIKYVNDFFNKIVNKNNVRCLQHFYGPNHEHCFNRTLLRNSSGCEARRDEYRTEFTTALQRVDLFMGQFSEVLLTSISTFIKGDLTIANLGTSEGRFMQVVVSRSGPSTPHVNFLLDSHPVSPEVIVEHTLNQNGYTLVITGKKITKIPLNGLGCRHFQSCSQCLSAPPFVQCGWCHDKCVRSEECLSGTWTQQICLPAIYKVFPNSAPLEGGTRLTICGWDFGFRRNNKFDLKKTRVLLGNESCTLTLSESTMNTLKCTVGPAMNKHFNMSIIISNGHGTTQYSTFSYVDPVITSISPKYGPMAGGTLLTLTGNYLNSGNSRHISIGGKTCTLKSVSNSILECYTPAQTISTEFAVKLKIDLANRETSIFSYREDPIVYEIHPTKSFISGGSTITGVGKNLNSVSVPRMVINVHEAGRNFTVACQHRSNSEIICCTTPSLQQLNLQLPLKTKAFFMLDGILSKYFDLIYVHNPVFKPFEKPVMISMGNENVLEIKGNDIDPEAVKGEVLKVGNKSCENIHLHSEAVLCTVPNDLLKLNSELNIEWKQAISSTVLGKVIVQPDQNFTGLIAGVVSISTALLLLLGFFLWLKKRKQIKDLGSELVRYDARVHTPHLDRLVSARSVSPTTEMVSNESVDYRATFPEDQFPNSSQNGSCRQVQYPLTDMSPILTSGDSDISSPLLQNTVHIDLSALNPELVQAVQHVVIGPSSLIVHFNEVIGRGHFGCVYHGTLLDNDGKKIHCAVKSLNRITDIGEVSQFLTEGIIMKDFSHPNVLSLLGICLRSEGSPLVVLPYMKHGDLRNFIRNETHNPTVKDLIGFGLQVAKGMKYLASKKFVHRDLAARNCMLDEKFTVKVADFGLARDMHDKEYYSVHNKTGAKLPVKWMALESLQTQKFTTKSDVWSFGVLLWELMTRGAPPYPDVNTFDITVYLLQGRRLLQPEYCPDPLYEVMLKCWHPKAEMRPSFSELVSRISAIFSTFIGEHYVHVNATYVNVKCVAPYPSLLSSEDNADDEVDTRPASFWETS

[28] = Drug uptake in tumor of SCID mouse bearing advanced-stage human Hs746T cells at 20 mg/kg, iv administered as single dose after 1 to 72 hrs by liquid chromatography-tandem mass spectrometry; format: ADME, organism-based, Neoplasm; settings: in vivo
[29] = Equilibrium solubility in phosphate buffer in absence of 10% Labrasol at pH 7.4; format: physicochemical
[30] = Oral bioavailability in mouse; format: ADME, organism-based; settings: in vivo
[31] = Volume of distribution at steady state in mouse at 1 mg/kg, iv; format: ADME, organism-based; settings: in vivo, read-out: Vdss
[32] = Clearance in rat at 5 mg/kg, iv relative to hepatic blood flow; format: ADME, organism-based; settings: in vivo
Mus musculus [33] = test: Inhibition of MET Y1349 phosphorylation in SCID mouse bearing advanced-stage human Hs746T cells at 20 mg/kg, iv administered as single dose after 24 hrs by using MSD assay; format: functional
[34] = Drug uptake in tumor of SCID mouse bearing advanced-stage human Hs746T cells at 20 mg/kg, iv administered as single dose after 24 hrs by liquid chromatography-tandem mass spectrometry; format: ADME, organism-based, Neoplasm; settings: read-out: Drug uptake
Mus musculus [35] = test: Inhibition of MET Y1349 phosphorylation in SCID mouse bearing advanced-stage human Hs746T cells at 20 mg/kg, iv administered as single dose after 48 hrs by using MSD assay; format: functional
[36] = Blood clearance in advanced solid tumor patient at 50 to 740 mg/m2 relative to hepatic blood flow during phase-1 trial; format: ADME, tissue-based; settings: human
[37] = AUC in SCID mouse bearing advanced-stage human Hs746T cells at 20 mg/kg, iv administered as single dose after 1 to 72 hrs by liquid chromatography-tandem mass spectrometry; format: ADME, organism-based; settings: in vivo
[38] = Terminal half life in mouse at 1 mg/kg, iv […]; format: ADME, organism-based; settings: in vivo, read-out: beta t1/2 (converted)
[39] = Protein binding in plasma of SCID mouse bearing advanced-stage human Hs746T cells at 20 mg/kg, iv administered as single dose after 24 hrs by liquid chromatography-tandem mass spectrometry; format: ADME, organism-based; settings: read-out: PPB (converted)
[40] = Apparent permeability from apical to basolateral side in human Caco2/TC7 cells at 20 uM by liquid chromatography-tandem mass spectrometry; settings: Caco-2
[41] = Volume of distribution at steady state in rat at 5 mg/kg, iv; format: ADME, organism-based; settings: in vivo, read-out: Vdss
Cytochrome P450 3A4 = Cytochrome P450 3A4 (Homo sapiens, UniProt P08684); test: Inhibition of human recombinant CYP3A4 co-expressed with human P450 reductase and human b5 reductase assessed as reduction in 7-Hydroxyquinoline production using 7-benzyloxyquinoline as substrate and NADPH incubated for 15 mins by fluorimetry; format: ADME
Sequence of Cytochrome P450 3A4 (P08684 whole entry, the tested form may be a part): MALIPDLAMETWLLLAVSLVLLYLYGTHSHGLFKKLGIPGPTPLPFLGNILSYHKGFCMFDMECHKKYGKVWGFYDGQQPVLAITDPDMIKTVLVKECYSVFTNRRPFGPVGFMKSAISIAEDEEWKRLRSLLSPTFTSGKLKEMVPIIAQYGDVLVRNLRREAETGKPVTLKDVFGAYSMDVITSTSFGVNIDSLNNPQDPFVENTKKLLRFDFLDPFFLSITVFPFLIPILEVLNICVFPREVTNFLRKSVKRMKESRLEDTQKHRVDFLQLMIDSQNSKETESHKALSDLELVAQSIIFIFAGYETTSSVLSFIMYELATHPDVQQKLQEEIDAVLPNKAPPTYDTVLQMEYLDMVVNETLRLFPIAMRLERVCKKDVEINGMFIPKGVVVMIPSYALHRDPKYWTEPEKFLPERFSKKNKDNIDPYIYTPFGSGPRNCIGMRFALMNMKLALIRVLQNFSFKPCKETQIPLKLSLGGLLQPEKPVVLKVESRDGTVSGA

[42] = Drug distribution in rat at 25 mg/kg administered as [14C[-labeled compound through infusion after 1 to 2 hrs; format: ADME, organism-based; settings: in vivo, iv
[43] = Drug metabolism in human hepatic microsomes at 5 uM incubated for 20 mins in presence of NADPH by liquid chromatography-tandem mass spectrometry; format: ADME, Microsome; settings: liver microsomes, read-out: Drug metabolism

Structure (SMILES): O=C(NCCN1CCOCC1)Nc1nc2ccc(Sc3nnc4ccc(-c5ccc(F)cc5)nn34)cc2s1 [SAR-125844]
- Kp (in vivo): 8.1
- clearance [1]: 8.33 mL/min/kg
- pIC50 [2]: 8.40
- solubility thermodynamic [3]: 500 µM
- inhibition (Mus musculus [4]): Tde
- clearance [5]: 25 mL/min/kg
- Vd [6]: 505 L and 7.2 L/kg
- half-life [7]: 15.9 h
- inhibition in vivo at 20 mg/kg (Mus musculus [8]): 96%
- clearance [9]: 51.7 mL/min/kg
- Vd [10]: 1.3 L/kg
- pKd [11]: 9.05
- MTD [12]: 570 mg/m2
- half-life [13]: 3.8 h
- logD [14]: 4.2
- pIC50 (MKN-45): 8.15
- Drug uptake(free) [15]: 2 nM
- half-life [16]: 3.6 h
- pIC50 [17]: 7.19
- pIC50 [18]: 8.30
- Drug uptake [19]: Dose-dependent effect
- pIC50 [20]: 8.22
- Vd [21]: 4.2 L/kg
- CL [22]: 20%
- CL [23]: 54%
- clearance [24]: 565 mL/min and 8.33 mL/min/kg
- clearance [25]: 46.7 mL/min/kg
- Drug uptake [26]: Active
- pIC50 [27]: 6.69
- Drug uptake [28]: Active
- solubility thermodynamic [29]: < 1 µM
- bioavailability [30]: 2%
- Vd [31]: 3.2 L/kg
- CL [32]: 36%
- inhibition in vivo at 20 mg/kg (Mus musculus [33]): 80%
- concentration at 24 h [34]: 300 ng/mL
- inhibition in vivo at 20 mg/kg (Mus musculus [35]): 61%
- CL [36]: 37%
- AUC [37]: 6190 ng·h/mL
- half-life [38]: 4.8 h
- fraction unbound at 24 h [39]: 0.0033
- Papp A→B at 20 µM [40]: 0.9 ×10⁻⁶ cm/s
- Vd [41]: 2.9 L/kg
- pIC50 (Cytochrome P450 3A4): < 3.70
- Drug uptake [42]: Active
- metabolised at 20 min, 5 µM [43]: 23%
